Test system: MS2 coat protein
Test: apparent Kd, MS2 coat protein; higher = weaker binding; RNA-MaP array
Outline: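 In Tris-HCl pH 7.5 buffer with KCl, MgCl2, BSA, DTT, tRNA and Tween20, with or without input ligand, fluorescently labeled MS2 coat protein at 1.5 nM to 3 μM was incubated at room temperature with designed RNAs. The RNAs had been transcribed on an Illumina sequencing chip from sequenced DNA templates, and incubation ran 0.8–1.5 h at the lowest to 10–20 min at the highest concentrations. Apparent Kd is the median of binding-curve fits for individual clusters. Designs measured on fewer than 10 clusters were excluded.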

[1] = designed as: ON switch for flavin mononucleotide, no ligand
[2] = ligand present: flavin mononucleotide, designed as: ON switch for flavin mononucleotide
[3] = designed as: OFF switch for flavin mononucleotide, no ligand
[4] = ligand present: flavin mononucleotide, designed as: OFF switch for flavin mononucleotide
[5] = designed as: ON switch for theophylline, no ligand
[6] = ligand present: theophylline, designed as: ON switch for theophylline

Sequence | apparent Kd [1] | apparent Kd [2] | apparent Kd [3] | apparent Kd [4] | further results
AAGGAACAUGAGGAUCACCCAUGUGCUUGCCAGCAAGGAUAUGGUUGUGACAUCUAUAUGCCAGAAGGUGCCGGAC | 286 nM | 85.6 nM |  |  | 
AAGGUCCAAGAGAAGGCGCUCAUGGGAUCAAGACAUGAGGAUCACCCAUGUUGGCGCAGCACAAGCGAGGAUAUCUCCACCGGC | 420 nM | 330 nM |  |  | 
AAUCAGAAAGGAUAUACAAGGAUUUUAUAUAGCACUGCUGGACAUGAGGAUCACCCAUGUAGAAGGUUCGCCCU |  |  | 11.3 nM | 9.51 nM | 
AAUCCUAAUGUCAGGAUAUUGCAGAAGCCAGAACACAAGAAGGGACAUGAGGAUCACCCAUGUAUAGUCACAUA |  |  | 22.4 nM | 59.1 nM | 
AAUGACGCGAAGAAGGACUGAUACCAGCUAAAAGUAGGAUAUUCUGAACGUGGACGGUUUACAUGAGGAUCACCCAUGUAUGAA |  |  | 9.29 nM | 9.01 nM | 
AAUGGAAGGGAGAAGGCACGCUCUGUCGAACCGUGAGGAUAUCCAUCGGGUAAUAUACAUGAGGAUCACCCAUGUGGCGUCCAG | 25.8 nM | 14.6 nM |  |  | 
ACAUACGAACGAGGAUAUCUCCACAUGAGGAUCACCCAUGUUUGGGUCCGAUAGUAGCGUGCAAAAGAGAAGGCGUGUACAUCC |  |  | 22.8 nM | 25.5 nM | 
ACAUGAGGAUCACCCAUGUCUACGAAGGUCGAAAUUAAUACCAGAAGGCGCGUCGACUAAGAGUGCGAGGAUAUGGUGUGUCGA | 52 nM | 9.96 nM |  |  | 
ACAUGGAGGACAGGAUAUCCAUCUGGCCACCACGGAGAAGGGUCCACCCGACAUGAGGAUCACCCAUGUAUCAACGUGAUGAGU | 23 nM | 18.1 nM |  |  | 
ACGAACAUGAGGAUCACCCAUGUUGUUUCUAAGACUCGGUCAAGAAGGUGUCGUUACGAGUCGAACAAGGAUAUUGAUCCGAAC | 28.6 nM | 20.6 nM |  |  | 
ACGAGGUACACAGGAUAUGCAAACAUGAGGAUCACCCAUGUGUUCGCCAAUAUCGUGAAUGUGUCGCAGAAGGGUGGUAGUCUA | 12.3 nM | 9.83 nM |  |  | 
ACGGGAGCAGAAGGAUAUAGGGUAGGUAUUAGACUAGAAGGACUCUUACAUGAGGAUCACCCAUGUAGUUCAGAAUGGGAAAUC | 45.5 nM | 40.4 nM |  |  | 
ACUAUUCAUUAUGGCACAUGAGGAUCACCCAUGUAGUGCGAACAGGAUAUACAAAAGAAUGUCAAGUAGAAGGGUUCCAGGUUC | 28 nM | 19.8 nM |  |  | 
ACUUAGAGAUAGAAGGAUGGAGUCAGGGUCCACAUAGGAUAUAUCUUGCACGAAACAUGAGGAUCACCCAUGUUGGAAUCCUCU |  |  | 30.4 nM | 27.8 nM | 
ACUUGACAUGAGGAUCACCCAUGUGAUCCGUCAUUAGGAUAUCGAAGGUAUAUCACGCCUCGAGAAGGAAUAGCGG | 361 nM | 65.5 nM |  |  | 
AGAAGUCCAGACUACACGUGGAAAAGCGAUACCAGACUCAUAGGUGUCCCUUGGCAGCGCGUAACAUGAGGAUCACCCAUGUGAU |  |  |  |  | apparent Kd (designed as: OFF switch for theophylline, no ligand): 142 nM; apparent Kd (ligand present: theophylline, designed as: OFF switch for theophylline): 139 nM
AGAUCACAUGAGGAUCACCCAUGUCAGGAACUAAGGUACGCUAGAAGGCCGGAUAUGCGGGAAGCGGAGGAUAUAGCAAGCAUC | 40.8 nM | 19.6 nM |  |  | 
AGCACAAAGUAGAAGGGUAGCACCGAUUUUCAUACAGGAUAUACGAAGGCAGGGUCAACAUGAGGAUCACCCAUGUUACCGCUU | 5.59 nM | 5.39 nM |  |  | 
AGCAGCCCUAAAGGAUAUUUGCGCGAGCAAAGCAAAGAAGGUUAAGGGUGGGCUUCAGAGACUACAUGAGGAUCACCCAUGUCC | 448 nM | 112 nM |  |  | 
AGCGCUUAACCAUAGGAUAUAUUGAUCAUUACAUGAGGAUCACCCAUGUGUCGAAGAAGGCAAUCAUAGAAGGAUGUCAUGUCGCU | 26.7 nM | 17.3 nM |  |  | 
AGGAAACAUGAGGAUCACCCAUGUGAGGAUAUACAAAAGAGCGAAAGAAGAAAUUAAUGUAGAAGGCACGUCAA |  |  | 15.1 nM | 13.3 nM | 
AGGAGACAUGAGGAUCACCCAUGUCCAGAUACCAGAAUGUCUUUGUUCCCUUGGCAGCUGUGGAAAUCUGACCUGCCUCGGUCUG |  |  |  |  | apparent Kd [5]: 14.2 nM; apparent Kd [6]: 15.7 nM
AGGCUUAAAAUGGAGGAUAUCUGUCGCAAAACAUGAGGAUCACCCAUGUACAUAAUGGGCACCACAGAGAAGGCCAUGUACUUUUC | 27.5 nM | 11.7 nM |  |  | 
AGGGAACAUGAGGAUCACCCAUGUGCCGAUACCAGUGAUUUUCAGCACCCUUGGCAGCGGAACCUUUGUUAUAUUAUUCUUAGGG |  |  |  |  | apparent Kd [5]: 36.7 nM; apparent Kd [6]: 28.2 nM
AGUAAAGUAGAAGGAUAUCACGAACAUGAGGAUCACCCAUGUUAAGAUCGGCGUGAGACAACAGAUGAGAAGGACUAAUAUGCU |  |  | 10.9 nM | 10.2 nM | 
AGUGGACUGAGGCAGGAUAUCUAUUCAGGAACAUGAGGAUCACCCAUGUCAUGAAAUGACUCGUGAGAGAAGGGCCGUCAACUUAU | 22.9 nM | 29.5 nM |  |  | 
AGUUGAGGAGGAUAUACAUGAGGAUCACCCAUGUGACUGUGUCUGUUGCGCUGGAUCGGUAGAAGGCCUUAGUA |  |  | 12.2 nM | 16.4 nM | 

Sequence | apparent Kd [1] | apparent Kd [2] | apparent Kd [3] | apparent Kd [4] | further results
AGUUUUAUCGUGUAGGAUAUGGGAUAAUCAACAUGAGGAUCACCCAUGUCAUGAGUGACAAGCGACCAGAAGGACACCAAUACAAC | 400 nM | 55.8 nM |  |  | 
AUAGAGGAAGGAUAUACAUGAGGAUCACCCAUGUAACGAAGUAGUUGGAUGCCAUGAAGUAGAAGGUCCAGAUG |  |  | 14.5 nM | 13.6 nM | 
AUAGAUAAGCAGAAGGGCUUGAGAUCCGUAACUAUUGACAUGAGGAUCACCCAUGUUCGUCCCUAGCAGGAUAUGCAAAGAAGC | 61.2 nM | 22.5 nM |  |  | 
AUAGGGCGACAGAAGGGCAGUGCACGCAUUGCUGCAGGAUAUGUGGUCCACAUGAGGAUCACCCAUGUAGUAAUAUCUUGUAGU | 104 nM | 71.2 nM |  |  | 
AUCGAUAAGAAGAAGGCAUUGGCGAUGACGUUAUGAGGAUAUUCAACUACAGCUUGACCACUACAUGAGGAUCACCCAUGUGAA | 19.6 nM | 12.1 nM |  |  | 
AUCUGGUUACAAGGAUAUCCAAUGUAAACAAUAGGAGAAGGAGUGAAAAGACCUAGGAAAACAUGAGGAUCACCCAUGUAAUUA | 111 nM | 39.1 nM |  |  | 
AUGUCGGCAGGAUAUACUGGAACUUGACCCGUGAACACGAUACAUGAGGAUCACCCAUGUAGAAGGGCCUAAAA |  |  | 11.5 nM | 43.4 nM | 
AUUACCCAAGGAUAUUGCAAUUGAGACAUGAGGAUCACCCAUGUACUUCCGGGUGUCAAUCAAGAAGGUGGAUGUU |  |  | 23.1 nM | 20.9 nM | 
AUUCGGUCAGGAUAUAGCGCACGCCGACGAACAUGUGGCGGCUAGAAGGGACAUGAGGAUCACCCAUGUCGGGC |  |  | 8.41 nM | 10.7 nM | 
AUUUAGCAUAUACAUGAGGAUCACCCAUGUCUGAUACAUAGUAGAAGGCCCGUUAAGACAUACAGGGAGGAUAUACGUACAUGU | 49 nM | 9.85 nM |  |  | 
AUUUUGGGAGGAUAUACAUGAGGAUCACCCAUGUUUUAGAACGUAAGAGAAUCCGGAGGUAGAAGGCCCUUCUG |  |  | 180 nM | 212 nM | 
CAAAGGAACCAGAAGGCCAUAGGUAAAAUAGUUGGAGGAUAUGGGCACAUGAGGAUCACCCAUGUUCACUGUAAUCAGGAAUAG | 102 nM | 35.3 nM |  |  | 
CAAAUGAGAGGAUAUACAAUUAGAUUUCAAAGUCACAUCAGACAUGAGGAUCACCCAUGUAGAAGGCUCGGAUA |  |  | 23.7 nM | 193 nM | 
CAAUGGACGGUAGGAUAUGUACUAGAGAAGCAGACAGAAGGACCUAGUCCGACAUGAGGAUCACCCAUGUGAAACCCGGUCCAG |  |  | 6.83 nM | 6.44 nM | 
CACAAACCAGAGAAGGCCCUAAGAGUAUAGAGAAUACGAAACAUGAGGAUCACCCAUGUCAUAUGGGAGGAUAUCAACAAGAUU | 135 nM | 11.3 nM |  |  | 
CACAAGUCGUAGGAUAUCACCACAAAUAGCUGCUGAGAAGGACGGACAUGAGGAUCACCCAUGUGUUCCGCAAU |  |  | 14.8 nM | 23.8 nM | 
CACUACAUGAGGAUCACCCAUGUAUACUGACGAGGACCGGUACGGCCGCCACUCGAACCGAAACCGACUUCAUUCUGUGUACCAU |  |  |  |  | apparent Kd (designed as: ON switch for tryptophan, no ligand): 15.4 nM; apparent Kd (ligand present: tryptophan, designed as: ON switch for tryptophan): 16.2 nM
CAGGGACAUGAGGAUCACCCAUGUAAGGAUAUGCCCAAAAGAGCGACUACUAAAGGAGGCAGAAGGUACGAACG |  |  | 28.6 nM | 31.6 nM | 
CCACGGAGUUUAGGAUAUGUCGGCUUGGAGUUUACAGAAGGAAAUUGCGCAGCCACAUGAGGAUCACCCAUGUUCGGAAAUACG | 31 nM | 21.4 nM |  |  | 
CCAGCUCUAUAGGAUAUUCUUGAUGAAGACACGGAAGAAGGAUAGACAUGAGGAUCACCCAUGUCCUUACAUGU |  |  | 19.4 nM | 17.3 nM | 
CCAGGACAUGAGGAUCACCCAUGUACGGUCAGCGAAGGAUAUAUUGCGUGGCGAGUGCUGAUAGAAGGUCGUAAAC | 15 nM | 10.9 nM |  |  | 
CCAGUUGACUAGAAGGCAAUACGGAUAAAGUAACUGACCACAUGAGGAUCACCCAUGUAUCCCAUUGAGGAUAUAGCAUUAAGU |  |  | 44.2 nM | 25.8 nM | 
CCCACGUACGAGAAGGCACCGGUUUGAUCCACGUAAGUCCUUUACAUGAGGAUCACCCAUGUAGGUGAGGAUAUCGUCAUGACU |  |  | 160 nM | 264 nM | 
CCCAGAUGCUAGAAGGCCUACAUGAGGAUCACCCAUGUAUCCGCUAUCCACACACGCAGGCGGCAGGAGGAUAUAGACGAAGGA | 8.84 nM | 6.63 nM |  |  | 
CCGGAAUUGCAGGAUAUACGCAAACCACAUGCUGUAGAAGGGCAAACAUGAGGAUCACCCAUGUGGUCGAGCAG |  |  | 13.4 nM | 17.9 nM | 
CCGGAGACCGUGUCAGCGGAAGCAAGAACACGAGGACCGGUACGGCCGCCACUCGAAAGAAGACAUGAGGAUCACCCAUGUCCAU |  |  |  |  | apparent Kd (designed as: OFF switch for tryptophan, no ligand): 12 nM; apparent Kd (ligand present: tryptophan, designed as: OFF switch for tryptophan): 13.9 nM
CCUAUCAAACGAGGAUAUGUGCGGACAAGAAACACAGAAGGCGAACCACAUGAGGAUCACCCAUGUACGAAGACAAAGCAAGAA | 22.7 nM | 14.5 nM |  |  | 

From the EternaBench riboswitch data
